# Results reported in the EternaBench riboswitch data.
# System: MS2 coat protein
# Experiment: apparent Kd, MS2 coat protein; higher = weaker binding; RNA-MaP array; FMN 200 µM where present
# Outline: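 The apparent Kd is the median of filtered binding-curve fits, one per cluster, to green signal normalised to red-channel RNA signal and control-cluster median Fmax. The clusters were on Illumina sequencing chips, and stalled E. coli RNA polymerase had transcribed the designs on them. Titration used SNAP-549-labelled MS2 coat protein from 0.7 or 1.5 nM, doubling to 3 µM, without and then with constant ligand, in 100 mM Tris-HCl pH 7.5, 80 mM KCl, 4 mM MgCl2, BSA, DTT, yeast tRNA and Tween-20.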
# [1] = designed as: OFF switch for flavin mononucleotide, no ligand
# [2] = ligand present: flavin mononucleotide, designed as: OFF switch for flavin mononucleotide
# [3] = designed as: ON switch for flavin mononucleotide, no ligand
# [4] = ligand present: flavin mononucleotide, designed as: ON switch for flavin mononucleotide
Sequence,apparent Kd [1] [nM],apparent Kd [2] [nM],apparent Kd [3] [nM],apparent Kd [4] [nM]
GCACGGUUGGUAGGAUAUCAUUGCGAUUAGCUAUGAGAAGGACCACAUGAGGAUCACCCAUGUCCUCUAAUUAGCCUGCCGUGC,152,355,–,–
UCAGGAGUCACAGGAUAUCCGGCAUAGCAUACAGGAGAAGGGUGAUCACAAGCACAUGAGGAUCACCCAUGUGACAUUUGUGGA,–,–,115,49.5
CAGUCUACAGGAUAUACAUGAGGAUCACCCAUGUGUAUUCACUUUCAGUAGUCCAUAUGUAGAAGGGUAGACUG,15.9,22.5,–,–
GUUCUUCCUGUGAGGAUAUCCAUGUUUCGGUUUGUGGAGAAGGUACAUGAGGAUCACCCAUGUCACCCGCGUUU,14.1,15.8,–,–
AGUGUGUGGCAGGAUAUUCCGGUCGUGGGUCGGGAAGAAGGGUCUACAUGAGGAUCACCCAUGUGAGCGGUUGA,210,241,–,–
CAGUACAUGUUAGGAUAUGAUUCGGUACAGCGAUCAGAAGGAACAUGAGGAUCACCCAUGUGACCCACGAUUUGCAAACUAAGA,8.43,17.8,–,–
UCCUGAUUGAGAGGUAGGAGUGGUAGAAGGCGACCGGUGCCAGAUGACAUGAGGAUCACCCAUGUCGAGGAUAUACCACUGAAU,7.38,12.4,–,–
GGACGGAAAGUGAGGAUAUGCUCUACCUCGGUAGAGCAGAAGGCACAUGAGGAUCACCCAUGUGAUUACUGUUC,25.5,184,–,–
GCCGAAAGUGUGAGGAUAUACCUAUGGAAACAUAGGUAGAAGGCACAUGAGGAUCACCCAUGUUCCUCAUCGGC,123,623,–,–
AAGCCACAUGAGGAUCACCCAUGUCAGGAUAUCUCGAAAAGCAUAGAAAUAUGCGAAGAGAGAAGGGACUACUC,43.1,67.7,–,–
GCAACGCCUGACAUGAGGAUCACCCAUGUUAGAUUGUUAUGUCAGGAUAUUGUCGCUAAAGGUGAUGAGAAGGGAUAUGUUGCU,–,–,1180,71
AUCAUCUCGUCAGGAUAUACGUCACUGCGUCAGCAGUGUGGUAAGAUCACAUGAGGAUCACCCAUGUAGAAGGGACGAGCUGAU,14.4,226,–,–
UGCUACUAGGGAGGAUAUGGGAAGAUACAUGAGGAUCACCCAUGUUUAAGAAUGCCGAGAGGCAACUAGAAGGCCCUAGUACCU,–,–,401,22.1
GUAAAACAUGAGGAUCACCCAUGUCAACAAAGUCGAGGAUAUGGGCAAAUAAAAUAAGAACCAGAAGGCGAAUAAG,–,–,161,42.6
ACAUGAGGAUCACCCAUGUAGAAUGGAGAAGGUAGAUACUUGUGACUCUCCCAUGUACAUAGGACUGAGGAUAUUCUAAUAAUU,–,–,49.6,40.2
CCUCCACAUUAGGAUAUCAUCAAACUAUUGUGAUGAGAAGGAAUGACAUGAGGAUCACCCAUGUUAUCGUGAUG,20.9,18.1,–,–
AUCAGCUCGUCAGGAUAUACGUCACUGCUUCGGCAGUGUGAAAAGAUCACAUGAGGAUCACCCAUGUAGAAGGGACGAGCUGAU,9.15,120,–,–
AUCAGCUCGUCAGGAUAUACGUCACUGCGUCAGCAGUGUGGUAAGAUCACAUGAGGAUCACCCAUGUAGAAGGGACCAGCUGAU,13.4,229,–,–
UUGUUAUAUGUAGGAUAUGCAUAUUAUUAUUAUGCAGAAGGACAUGAGGAUCACCCAUGUAUAUUGUUAUUAUAUAUUAUAUAU,24.2,32.5,–,–

Sequence,apparent Kd [1] [nM],apparent Kd [2] [nM],apparent Kd [3] [nM],apparent Kd [4] [nM]
GGAUGACAAAGUCAUCCAAAUCGAACAUGAGGAUCACCCAUGUAGGAUAUGCUUCUCAAAGAGAAGCAGAAGGACAUGUGCUUU,37.8,228,–,–
CUUUUGUGAGGAUAUUAGUAUUAAAUAAAUAAAAUUACUACUGAGAAGGCACAUGAGGAUCACCCAUGUUCCUC,30.3,131,–,–
AAAAGCAGAGGAUAUACAUAAUUAUGACGAAAGUCAUAAAAACAUGAGGAUCACCCAUGUAGAAGGCUGCAAAA,24.4,34.1,–,–
GGCAGUCCGACACAGGAUAUGGGUAACGAAACAUGAGGAUCACCCAUGUGGAAACAUCGGGUUGCCUAGAAGGGUGGAAAGAUUG,–,–,117,32.1
CUCUUGUUAGGAUAUCAAACCGGCGGCGGAGCCGCCGGAAGUGAGAAGGGACAUGAGGAUCACCCAUGUAAGAA,71.5,312,–,–
ACGCGAUGGGAGAAGGUACUUUAAAAUAUUUCCACAUGAGGAUCACCCAUGUAAGGAUAUCCCAUCGUUAAAUAUUAUACAGCA,7.07,5.91,–,–
AGCAUGUAAGGAUAUGUAACGCGGCGUUCAUUCGUCGUCCCACAGAAGGUACAUGAGGAUCACCCAUGUGCUCC,42,77.7,–,–
AAGAAGUCAGGAUAUCCUGCUCGUCACUUGCGUGAUGAGUAGGAGAAGGGACAUGAGGAUCACCCAUGUAAAGA,54.3,51.5,–,–
GUAUAUAUUACAUGAGGAUCACCCAUGUCAGAACGGGUAAUCAGAAGGUACUAUUAGAGAAAGAGUAAGGAUAUGAUUAUAUAC,–,–,329,33.9
UGUGCGUAUGUGAGGAUAUGCUGGUCCUUGGCUCGGCAGAAGGCACAUGAGGAUCACCCAUGUGGUGUCGUACA,227,37.5,–,–
UACAGCGUAGAUAAUAAUGAAUACAUGAGGAUCACCCAUGUAUAGGAUAUGCAGUGGAAUACACUGCAGAAGGAUACAUCGCUG,16.4,23,–,–
GGGUACAUCGGAGGAUAUCAUGUAAAUACAUGAGGAUCACCCAUGUCGAUGGAGACAUCGGAGAUUCAGAAGGCCGAUGUACCG,–,–,108,35.5
GUCGUGUGAGGAUAUGAUUAUUAGGCGGGAUUGCGACUGCUUCAGAAGGCACAUGAGGAUCACCCAUGUAUGAA,11.4,39,–,–
GCCUGUGAAGGAUAUACAUGAGGAUCACCCAUGUGGCGGGCAUACCCGCCGAGACCGUGUAGAAGGUCAUAGUA,67.5,57.6,–,–
ACUUAGUACAAUUUAGAUCUACAUGAGGAUCACCCAUGUACUGAGGAUAUCAGCUCGAAUAGAGCUGAGAAGGCAGAAGUACUU,–,–,245,53.5
GGUUACAUCGGAGGAUAUCAUGUAAAUACAUGAGGAUCACCCAUGUCGAUGGAGACAUCGGAGAUUGAGAAGGCCGAUGUACCG,–,–,170,7.97
CCCAUCGCAUGAGGAUAUGGUCAGGUUUCCUGACCAGAAGGCAUGUCAUAAGACAUGAGGAUCACCCAUGUAGUUAAGAUGGGA,–,–,672,47.5
UGUGCGUAUGUGAGGAUAUGCUGGUCCUUGGAUCAGCAGAAGGCACAUGAGGAUCACCCAUGUGGUGUCGUACC,314,48,–,–
GCGGGCCGCGCAGGAUAUACAGGGUACAUGAGGAUCACCCAUGUCCUUGGUGAGAUCAUUUGCCCGUAGAAGGGCGAGGGUCGG,44.3,114,–,–

Sequence,apparent Kd [1] [nM],apparent Kd [2] [nM],apparent Kd [3] [nM],apparent Kd [4] [nM]
CGCAAGUCAGGAUAUUCGACUGGUCCAUCUGUGGAUUUGUAGGAGAAGGGACAUGAGGAUCACCCAUGUUUGUU,30.6,23.9,–,–
AUUUUGUCAGGAUAUGAGUAGUAGGACGAAAGUGCUACUACUUAGAAGGGACAUGAGGAUCACCCAUGUCUUCC,13.9,16.8,–,–
CGCACUGAUAGAGGAUAUGUUUAACAUGAGGAUCACCCAUGUGUACAAGAAUCAAUAUUUAUCAAACAGAAGGCUAUUAGUGCG,5.06,4.08,–,–
CACUCGUGUCUAGGAUAUGAGUGACAAGCGCGAGAUUUCCUCGCCGCUAGCUCAGAAGGAGACAUGAGGAUCACCCAUGUAAGG,90,24.4,–,–
UUAUGUUUUGUAGGAUAUCAUUAGAUUUGUAAUUUAAUUGUAAUUUAGAUAUGAGAAGGACAUUUACAUGAGGAUCACCCAUGU,16.1,11.5,–,–
UUUUAGGUAGGAUAUACAUUUUUUUUAUUAUCCUCAUUAUUACAUGAGGAUCACCCAUGUAGAAGGACCAUUUU,215,341,–,–
CGUAGCAAAGUGAGGAUAUCUAGAGCGAUAGCUCUAGAGAAGGCACAUGAGGAUCACCCAUGUGAUCAGCUACG,276,899,–,–
AUCUCGUCAGGAUAUCCUAGUAAUUGUUUCAUAUUUACGAUGGAGAAGGGACAUGAGGAUCACCCAUGUUGGUC,64.4,144,–,–
CGCGAAAACAUAGGAUAUUGUUACAUGAGGAUCACCCAUGUCAACCAUGUAGCUCGAAUUGUUGUCAAGAAGGAUGAGGUCGCG,–,–,18.4,22
AAGUCAGCAGGAUAUGCGAUGGUGUGCUAGGUAGCUUGCCCACAUGAGGAUCACCCAUGUAGAAGGGCUGGCUA,13.2,12.1,–,–
GAUUCGGGAGGAUAUACAUGAGGAUCACCCAUGUGUUUUUUGUGUGUUUUGUUAUCGUGUAGAAGGUUUGGGUC,117,172,–,–
GUUUCUAUAAGUUAUAAUUAACAGUCAGAAGGUGAUACUACGACAUGAGGAUCACCCAUGUAAUUCAAGGAUAUGAACUUAAUC,–,–,1120,539
UUACUAUUGCAGAAGGCUCAAUAAUAUAUAAAGGGAGGAUAUGCAACAUGAGGAUCACCCAUGUUUCACCCAUAUGAGGAUCAC,9.51,13,–,–
CGAUAGGACAGAGGAUAUACACAUGAGGAUCACCCAUGUGAUUACAACGCUUAAGCUCCAAACAUGUAGAAGGCUGUCCUAUCG,21.7,27.9,–,–
GUGCCUAACUAGAAGGCCCAAUGCAAAGCAUAGGGAGGAUAUGGGUUUAAUAAAUAAACAUGAGGAUCACCCAUGUGGCACAAA,–,–,45.5,10.1
GGUGUCAUCGAGAAGGCCUCAACAUGAGGAUCACCCAUGUUGUAAUAUGGGAGGAUAUCGAUGAUACAGCUACGUUUCGUAGCA,–,–,18.5,6.1
AAACCUAUAGGAUAUACAUGAGGAUCACCCAUGUUGCGAUUUUUUAGGUAACAGAUCCGUAGAAGGGUAGGGCA,29.7,46.9,–,–
AUCAGCUCGUCAGGAUAUACGUAAUGGUAAGAUCACAUGAGGAUCACCCAUGUAGAAGGGACGAGCUGAUAAGCACGAAAGUGC,192,676,–,–
